Bioassay records deposited in PubChem by several laboratories.
The list is not random: actives were taken first. Their share in the collection is about 9.8%.
PMI act hi M6P: activators of human phosphomannose isomerase at near-saturating mannose 6-phosphate; P34949; 0.34% of 190,000 active; coupled PMI enzyme assay, resazurin fluorescence, 20 min; active compounds read high; 1 = untreated enzyme, 0 = substrate-free blank; activation factor at 20 µM;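 active = activation factor of 2 or more at 20 µM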
Target sequence (P34949 whole entry, looked up): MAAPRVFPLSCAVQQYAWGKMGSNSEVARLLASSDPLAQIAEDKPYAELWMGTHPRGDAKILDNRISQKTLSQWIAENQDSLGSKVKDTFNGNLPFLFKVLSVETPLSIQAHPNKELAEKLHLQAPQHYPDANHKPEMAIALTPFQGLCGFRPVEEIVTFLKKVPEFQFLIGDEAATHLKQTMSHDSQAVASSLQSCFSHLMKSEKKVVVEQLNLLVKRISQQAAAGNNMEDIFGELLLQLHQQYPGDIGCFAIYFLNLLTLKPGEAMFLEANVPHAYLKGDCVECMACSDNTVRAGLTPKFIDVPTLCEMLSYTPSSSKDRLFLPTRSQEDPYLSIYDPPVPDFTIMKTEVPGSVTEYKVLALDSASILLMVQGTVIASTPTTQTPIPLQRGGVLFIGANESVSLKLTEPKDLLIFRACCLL
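Test system – human PMI in coupled enzyme assay · Timing – 20 min incubation at room temperature · Detection – Diaphorase-driven resazurin-to-resorufin fluorescence, excitation 544, emission 590 nm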
L major viab: reduces viability of Leishmania major promastigotes; 9% of 200,000 active; inhibition, % at 10 µM; AID 1063; resazurin fluorescence viability; in the data active = inhibition above about 50%;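 also: promastigotes grown with compound for 44 hours at 28 °C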
WT yeast gro inh: growth inhibition of WT yeast, mitochondrial fusion screen; 2.1% of 190,000 active; AID 1362; mitochondrial fusion phenotypic screen, WT strain; inhibition, % at 10 µM; in the data active = inhibition above about 58%; tested in S. cerevisiae
Rad51 HR inh: blocks human Rad51 in homologous recombination; inhibition, % at 10 µM; AID 1385; Q06609; 0.085% of 200,000 active; hRad51 DNA strand exchange, fluorescence dequenching;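 active = inhibition above 40% at the single screening dose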;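 also: 0% = DMSO control wells and 100% = blanks with heterologous ssDNA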
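Read-out basis: percent inhibition relative to plate controls and blanks / Assay system: human Rad51 nucleoprotein filaments preassembled on unlabelled ssDNA / Timing: filaments 15 min 37 °C, then compound 30 min / Control set: per-plate controls and blanks / Technique: fluorescence dequenching at 485/520 nm / Compound: 10 µM final, single point / Also added: Fluorescein- and BHQ1-tagged 47-mer duplex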
PMI activator: activators of human phosphomannose isomerase. P34949. purified human PMI, coupled resazurin fluorescence, 20 min; active compounds read high; 1 = vehicle control, 0 substrate-free wells. activation factor at 20 µM. 0.005% of 190,000 active. AID 1214;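 active = activation factor of 2 or more at 20 µM, relative to plate controls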
m-calpain inh: blocks pig calpain II enzyme activity; purified calpain II, fluorogenic peptide substrate, 30 min; inhibition, % at 16 µM; 0.37% of 220,000 active; AID 1236;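 active = inhibition above about 50%, limit read from the data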
Starred values were filed as active, the others as inactive; · = no result given.

SMILES	PMI act hi M6P	L major viab	WT yeast gro inh	Rad51 HR inh	PMI activator	m-calpain inh
O=C(COC(=O)c1ccc2c(c1)S(=O)(=O)N=C1CCCCCN12)NCc1cccs1	·	·	·	-23	·	15
CCOc1ccccc1OCCC(=O)OCC(=O)c1ccc[nH]1	1	-7	-15	-4	1.1	-54
CCOC(=O)c1c(NC(=O)c2nn(C)cc2[N+](=O)[O-])sc(C)c1C	1.1	-3	9	-10	1	6
Nc1nc(Cl)cc(N2CCC(c3cc(-c4ccc(Cl)cc4)n[nH]3)CC2)n1	1	100*	12	2	0.9	17
COc1ccc(CN2CCCC(C(=O)c3ccc(Cl)cc3)C2)cc1Cn1cccn1 (centres undefined)	1	96*	30	12	1	22
Cc1[nH]nc2c1C(c1ccco1)C(C#N)=C(N)O2 (centres undefined)	1.1	25	0	-8	1.2	1
CCOC(=O)c1c(NC(=O)c2cccs2)sc2c1CCCC2	1	-2	16	0	0.9	-326
Cc1cc(NS(=O)(=O)c2ccc(NC(=S)NC(=O)c3ccccc3)cc2)no1	1	66*	6	2	0.9	14
Cc1cc(=S)c2cccc(C)c2[nH]1	2.7*	-3	54	-2	1.7	-20
O=S(=O)(c1cccc(C(F)(F)F)c1)N(CCCN1CCOCC1)Cc1cccs1	1	100*	0	5	0.9	-11
Cc1cccc(Cn2ccc(NC(=O)c3ccc4c(c3)OCO4)n2)c1	1	60*	17	-2	1	22
CC(=O)Nc1cccc(OCCCNC(=O)c2cccc3ccccc23)c1	·	·	·	-24	·	21
COc1ccc(-c2nn(-c3ccccc3)cc2CNC(=O)c2cccc([N+](=O)[O-])c2)cc1	0.8	52*	10	6	0.8	-18
COc1cc(C(=O)N2CCN(C(=O)c3ccco3)CC2)c([N+](=O)[O-])cc1OC	1	-8	-5	9	1	-15
CCOC(=O)C1=C(c2ccccc2)Nc2ncnn2C1c1ccc(O)cc1 (centres undefined)	·	·	·	-3	·	2
CC(Oc1ccc(Cl)cc1Cl)C(=O)NCCN1CCOCC1 (centres undefined)	0.9	79*	25	-10	1.1	-23
CCN(CC)c1ncnc2c1cnn2Cc1ccc(Cl)cc1	1	13	5	-16	1	-2
COc1ccc(N2CC(C(=O)Nc3nnc(SCc4ccccn4)s3)CC2=O)cc1 (centres undefined)	1	-8	-12	5	1.1	-59
CC1Cc2ccccc2N1C(=O)CSc1nccc(=O)[nH]1 (centres undefined)	1.1	-3	-8	-5	1.1	-15
CCN1CC(CN(C)Cc2nc(-c3ccc(OC)c4ccccc34)oc2C)CC1=O (centres undefined)	0.8	14	-14	-4	0.9	-283
COCCNC(=S)N(CCc1c(C)[nH]c2ccc(C)cc12)Cc1cc(OC)c(OC)c(OC)c1	1	53*	-11	·	1	-17
CCOC(=O)c1c(C)[nH]c(N=Nc2cccc(C)c2)c1C	1.1	9	73*	-7	1	20
COCCN(C(=S)Nc1c(C)cccc1C)C(C)c1cccs1 (centres undefined)	1	56*	38	13	1	-13
O=Cc1ccccc1Oc1ccccc1	0.9	1	10	-2	0.9	14
O=C(N/N=C/c1ccccn1)c1cc(-c2cccc3ccccc23)n[nH]1	1	73*	-15	3	1	-53
SMILES	PMI act hi M6P	L major viab	WT yeast gro inh	Rad51 HR inh	PMI activator	m-calpain inh
Cc1ccc(C2Oc3ccccc3C3=C2C(c2cccs2)n2ncnc2N3)cc1 (centres undefined)	0.9	51*	-18	0	0.9	-94
COc1ccc(-c2[nH]c(-c3ccc(C)cc3)nc2SCC(=O)Nc2nccs2)cc1	0.8	23	18	0	0.8	-3
Cn1c(-c2ccccc2)c(/C=N/NC(=O)c2ccc(O)cc2)c2ccccc21	·	·	·	9	·	-39
CC1CCN(CCCCOc2ccccc2[N+](=O)[O-])CC1	0.9	90*	-2	0	0.8	8
Cc1cc(C(=O)N2CCc3c([nH]c4ccccc34)C2c2cccc(Cl)c2)nn1C (centres undefined)	0.8	30	61*	-6	0.9	-98
NCCOc1ccccc1OCCN	0.9	-4	-10	-2	1	-20
O[C@@H]1COC(Nc2ccc(N=Nc3ccccc3)cc2)C[C@@H]1O (some centres undefined)	·	·	·	·	·	-14
Cn1c(/C=C/c2ccccc2)nc2ccccc21	1	12	67*	3	0.9	-270
COC(=O)c1cc(NS(=O)(=O)c2ccc(N3CCOCC3)c(N)c2)cc(C(=O)OC)c1	0.9	26	-16	9	0.9	4
Cn1cc(S(=O)(=O)Nc2ccc(OC(F)(F)F)cc2)c(=O)n(C)c1=O	·	·	·	·	·	-1
CCOC(=O)N1CC=C2C(C#N)=C(N)C(C#N)(C#N)[C@H](c3ccc(OCC)c(OCC)c3)[C@H]2C1	1	14	-3	-3	0.9	-90
CCOCCCn1c(SCC(=O)Nc2cc(C(C)(C)C)nn2-c2ccccc2)nc2ccccc2c1=O	0.9	72*	8	-25	0.9	-5
COc1ccc2nc(SCC(=O)Nc3ccc(S(=O)(=O)N4CCCC4)cc3)c(C#N)cc2c1	1.3	90*	-4	-7	1	-151
Cc1ccc(OCCn2cc(C(=S)N3CCCC3)c3ccccc32)cc1C	0.8	41	10	-7	0.8	1
Oc1ccc(/C=N/NC(=S)Nc2cccnc2)c(O)c1O	·	·	·	-13	·	15
Cc1nnc(SCC(=O)Nc2sc3c(c2C(=O)c2ccccc2)CCCC3)s1	0.9	89*	28	0	1	39
O=C(CNC(=O)c1ccc(N2C(=O)c3ccccc3C2=O)cc1)OCC(=O)c1ccccc1	1.1	62*	-1	-10	1.2	-30
Cc1ccc(NC(=O)c2sc3nc(C)nc(N4CCN(c5ccccn5)CC4)c3c2C)c(C)c1	0.9	30	38	-1	0.9	-77
COC(=O)c1ccc(COc2ccc(/C=N/Nc3cccc(C(=O)O)c3)cc2)cc1	·	·	·	-3	·	-3
O=S(=O)(c1ccc(OCC(O)CN2CCN(c3ccccc3O)CC2)cc1)N1CCOCC1 (centres undefined)	0.7	4	2	-10	0.9	16
N#Cc1cccc(Oc2ccc(-c3cnc4ccccc4n3)cc2)c1C#N	1	-5	9	6	1	-32
CC1CC(C)CN(C(=S)Nc2ccc3nc4n(c(=O)c3c2)CCCCC4)C1 (centres undefined)	1.1	85*	-10	6	1	7
Cc1ccc(Sc2ncnc3onc(C)c23)c(C)c1	1.1	13	61*	-40	1.1	-28
O=C(c1ccc(COc2ccc3c(c2)CCC3)o1)N1CCN(c2ccccc2)CC1	·	-2	·	·	·	·
